Laboratory results from ChEMBL document CHEMBL3862011, “Neuroprotective effects of benzyloxy substituted small molecule monoamine oxidase B inhibitors in Parkinson's disease” (Bioorg Med Chem, 2016).

How the values were obtained:
[1] = Neuroprotective activity against 6-OHDA-induced toxicity in rat PC12 cells assessed as cell survival at 20 uM preincubated for 24 hrs followed by 6-OHDA addition measured after 24 hrs by MTT assay relative to control; format: functional; details: PC-12, read-out: Survival
Summary of the method: (§1)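 PC12 cells seeded 5×10^3/well, after 24 h given compound at 20 μM for 24 h at 37 °C, then exposed to 6-OHDA (40 μM) or rotenone (1 μM) for 24 h. […] Mean ± SEM of three independent experiments.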

[2] = molecular target: T1, Amine oxidase [flavin-containing] A (Homo sapiens, UniProt P21397)
T1 sequence (P21397 whole entry): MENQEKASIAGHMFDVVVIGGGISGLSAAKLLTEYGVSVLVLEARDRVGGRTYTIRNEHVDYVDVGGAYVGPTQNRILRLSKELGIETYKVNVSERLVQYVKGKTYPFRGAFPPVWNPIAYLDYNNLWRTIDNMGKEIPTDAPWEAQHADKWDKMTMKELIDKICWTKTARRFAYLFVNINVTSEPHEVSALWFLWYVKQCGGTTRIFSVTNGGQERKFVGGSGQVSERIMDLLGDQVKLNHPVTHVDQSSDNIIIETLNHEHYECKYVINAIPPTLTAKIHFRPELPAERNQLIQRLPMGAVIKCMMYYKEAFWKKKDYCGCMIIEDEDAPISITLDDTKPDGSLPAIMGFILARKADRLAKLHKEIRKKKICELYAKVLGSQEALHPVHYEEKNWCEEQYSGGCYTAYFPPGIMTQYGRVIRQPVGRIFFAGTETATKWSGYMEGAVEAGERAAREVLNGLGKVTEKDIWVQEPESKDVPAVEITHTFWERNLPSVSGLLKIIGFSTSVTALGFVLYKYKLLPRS

[3] = Cytotoxicity against rat PC12 cells assessed as cell survival at 20 uM after 72 hrs by MTT assay relative to control; format: toxicity, PC-12; details: read-out: Survival
[4] = Neuroprotective activity against rotenone-induced toxicity in rat PC12 cells assessed as cell survival at 20 uM preincubated for 24 hrs followed by rotenone addition measured after 24 hrs by MTT assay relative to control; format: functional; details: PC-12, read-out: Survival; summary of the method: as §1
[5] = Cytotoxicity against rat PC12 cells assessed as cell survival at 100 uM after 24 hrs by MTT assay relative to control; format: toxicity, PC-12; details: read-out: Survival
in vitro = details: PAMPA
[6] = molecular target: T1, Amine oxidase [flavin-containing] A; test: Inhibition of recombinant human MAO-A using kynuramine as substrate assessed as decrease in 4-hydroxyquinoline production incubated for 20 mins by fluorescence spectrophotometry

CC(=O)c1cccc(OCc2ccc(Br)cc2)c1
viability at 20 µM [1]: 109%
IC50 [2]: 53.7 µM
viability at 72 h, 20 µM [3]: 107%
viability at 20 µM [4]: 105%
viability at 24 h, 100 µM [5]: 122%

O=C1CCc2ccc(OCc3cccc(Cl)c3)cc2N1
viability at 20 µM [1]: 121%
IC50 [2]: > 100 µM
viability at 72 h, 20 µM [3]: 97.2%
viability at 20 µM [4]: 110%
viability at 24 h, 100 µM [5]: 76.1%

CC(=O)c1ccc(OCc2cccc(F)c2)cc1O
Papp at 16 h, 100 ug/ml (in vitro): 15.9 ×10⁻⁶ cm/s
IC50 [6]: 50.7 µM
viability at 20 µM [1]: 133%
IC50 [2]: > 100 µM
viability at 72 h, 20 µM [3]: 115%
viability at 20 µM [4]: 106%
viability at 24 h, 100 µM [5]: 107%

CC(=O)c1ccc(OCc2ccc(Cl)cc2)cc1O
Papp at 16 h, 100 ug/ml (in vitro): 12.7 ×10⁻⁶ cm/s
viability at 20 µM [1]: 144%
IC50 [2]: 25.3 µM
viability at 72 h, 20 µM [3]: 126%
viability at 20 µM [4]: 105%
viability at 24 h, 100 µM [5]: 109%

O=c1ccoc2cc(OCc3cccc(Cl)c3)ccc12
viability at 20 µM [1]: 117%
IC50 [2]: 23.6 µM
viability at 72 h, 20 µM [3]: 119%
viability at 20 µM [4]: 101%
viability at 24 h, 100 µM [5]: 73.5%

CC(=O)c1ccc(OCc2ccc(F)cc2)cc1
viability at 20 µM [1]: 116%
IC50 [2]: > 100 µM
viability at 72 h, 20 µM [3]: 123%
viability at 20 µM [4]: 88.6%
viability at 24 h, 100 µM [5]: 105%

Cc1c(C)c2ccc(OCc3cccc(F)c3)cc2oc1=O
viability at 20 µM [1]: 130%
viability at 72 h, 20 µM [3]: 108%
viability at 20 µM [4]: 115%
viability at 24 h, 100 µM [5]: 109%

CC1(C)CC(=O)c2ccc(OCc3ccc(F)cc3)cc2O1
Papp at 16 h, 100 ug/ml (in vitro): 9.71 ×10⁻⁶ cm/s
viability at 20 µM [1]: 148%
IC50 [2]: > 100 µM
viability at 72 h, 20 µM [3]: 122%
viability at 20 µM [4]: 111%
viability at 24 h, 100 µM [5]: 96.2%

O=C1CCc2ccc(OCc3cccc(Br)c3)cc2N1
Papp at 16 h, 100 ug/ml (in vitro): 8.89 ×10⁻⁶ cm/s
viability at 20 µM [1]: 112%
IC50 [2]: 49.2 µM
viability at 72 h, 20 µM [3]: 108%
viability at 20 µM [4]: 134%
viability at 24 h, 100 µM [5]: 80.2%

C#CCN[C@@H]1CCc2ccccc21 [RASAGILINE]
viability at 20 µM [1]: 135%
viability at 72 h, 20 µM [3]: 101%
viability at 20 µM [4]: 109%
viability at 24 h, 100 µM [5]: 86.9%

Cc1c(C)c2ccc(OCc3ccc(F)c(F)c3)cc2oc1=O
viability at 20 µM [1]: 138%
viability at 72 h, 20 µM [3]: 102%
viability at 20 µM [4]: 117%
viability at 24 h, 100 µM [5]: 106%

O=C1CCCc2cc(OCc3ccc(Cl)cc3)ccc21
viability at 20 µM [1]: 127%
IC50 [2]: 0.34 µM
viability at 72 h, 20 µM [3]: 129%
viability at 20 µM [4]: 110%
viability at 24 h, 100 µM [5]: 91.2%

CC(=O)c1ccc(OCc2cccc(Cl)c2)cc1O
IC50 [6]: 17.7 µM
viability at 20 µM [1]: 134%
IC50 [2]: 48 µM
viability at 72 h, 20 µM [3]: 112%
viability at 20 µM [4]: 93.3%
viability at 24 h, 100 µM [5]: 110%

O=c1ccoc2cc(OCc3ccc(F)cc3)ccc12
viability at 20 µM [1]: 124%
IC50 [2]: 18.5 µM
viability at 72 h, 20 µM [3]: 119%
viability at 20 µM [4]: 115%
viability at 24 h, 100 µM [5]: 72.9%

Cc1c(C)c2ccc(OCc3ccc(Cl)cc3)cc2oc1=O
viability at 20 µM [1]: 114%
viability at 72 h, 20 µM [3]: 104%
viability at 20 µM [4]: 119%
viability at 24 h, 100 µM [5]: 106%

O=C1OCc2cc(OCc3ccc(Cl)cc3)ccc21
viability at 20 µM [1]: 137%
IC50 [2]: 3.61 µM
viability at 72 h, 20 µM [3]: 85.7%
viability at 20 µM [4]: 113%
viability at 24 h, 100 µM [5]: 86.7%

CC(=O)c1ccc(OCc2ccc(Cl)cc2)cc1F
viability at 20 µM [1]: 142%
IC50 [2]: 89 µM
viability at 72 h, 20 µM [3]: 113%
viability at 20 µM [4]: 101%
viability at 24 h, 100 µM [5]: 105%

O=c1ccoc2ccc(OCc3ccc(F)cc3)cc12
viability at 20 µM [1]: 115%
IC50 [2]: 13.6 µM
viability at 72 h, 20 µM [3]: 109%
viability at 20 µM [4]: 106%
viability at 24 h, 100 µM [5]: 85.2%

O=c1ccoc2cc(OCc3ccc(C(F)(F)F)cc3)ccc12
viability at 20 µM [1]: 123%
IC50 [2]: 18.9 µM
viability at 72 h, 20 µM [3]: 110%
viability at 20 µM [4]: 110%
viability at 24 h, 100 µM [5]: 81.2%

O=C1OCc2cc(OCc3ccc(C(F)(F)F)cc3)ccc21
viability at 20 µM [1]: 125%
IC50 [2]: 9.24 µM
viability at 72 h, 20 µM [3]: 87.2%
viability at 20 µM [4]: 111%

CC(=O)c1ccc(OCc2cccc(Cl)c2)cc1
viability at 20 µM [1]: 123%
IC50 [2]: 88.4 µM
viability at 72 h, 20 µM [3]: 116%
viability at 20 µM [4]: 95.8%
viability at 24 h, 100 µM [5]: 118%

CC(=O)c1ccc(OCc2cccc(F)c2)cc1F
viability at 20 µM [1]: 116%
IC50 [2]: > 100 µM
viability at 72 h, 20 µM [3]: 119%
viability at 20 µM [4]: 109%
viability at 24 h, 100 µM [5]: 118%

O=C1OCc2cc(OCc3ccc(F)cc3)ccc21
viability at 20 µM [1]: 116%
IC50 [2]: 1.33 µM
viability at 72 h, 20 µM [3]: 89.7%
viability at 20 µM [4]: 114%
viability at 24 h, 100 µM [5]: 64.9%

CC(=O)c1ccc(OCc2ccc(F)cc2)cc1F
viability at 20 µM [1]: 105%
IC50 [2]: > 100 µM
viability at 72 h, 20 µM [3]: 123%
viability at 20 µM [4]: 114%
viability at 24 h, 100 µM [5]: 106%

CC(=O)c1ccc(OCc2cccc(Cl)c2)cc1F
viability at 20 µM [1]: 133%
IC50 [2]: > 100 µM
viability at 20 µM [4]: 112%
viability at 24 h, 100 µM [5]: 108%

CC1(C)CC(=O)c2ccc(OCc3ccc(Cl)cc3)cc2O1
viability at 20 µM [1]: 143%
IC50 [2]: > 100 µM
viability at 72 h, 20 µM [3]: 109%
viability at 20 µM [4]: 108%
viability at 24 h, 100 µM [5]: 110%

O=C1CCOc2cc(OCc3ccc(Cl)cc3)ccc21
viability at 20 µM [1]: 143%
viability at 72 h, 20 µM [3]: 115%
viability at 20 µM [4]: 111%
viability at 24 h, 100 µM [5]: 98.6%

CC(=O)c1ccc(OCc2ccc(F)cc2)cc1O
Papp at 16 h, 100 ug/ml (in vitro): 13.5 ×10⁻⁶ cm/s
IC50 [6]: 3.7 µM
viability at 20 µM [1]: 144%
IC50 [2]: 43.4 µM
viability at 72 h, 20 µM [3]: 109%
viability at 20 µM [4]: 98.3%
viability at 24 h, 100 µM [5]: 101%

O=c1ccoc2ccc(OCc3ccc(Cl)cc3)cc12
viability at 20 µM [1]: 122%
IC50 [2]: 4.52 µM
viability at 72 h, 20 µM [3]: 108%
viability at 20 µM [4]: 115%
viability at 24 h, 100 µM [5]: 85%

CC(=O)c1cccc(OCc2ccc(Cl)cc2)c1
viability at 20 µM [1]: 132%
viability at 72 h, 20 µM [3]: 102%
viability at 20 µM [4]: 109%
viability at 24 h, 100 µM [5]: 117%

O=C1CCCc2cc(OCc3ccc(F)cc3)ccc21
viability at 20 µM [1]: 139%
IC50 [2]: 1.29 µM
viability at 20 µM [4]: 95.9%
viability at 24 h, 100 µM [5]: 83.3%
